The values below come from ChEMBL document CHEMBL4665883, “Development of DHQ-based chemical biology probe to profile cellular targets for HBV” (Bioorg Med Chem Lett, 2020).

The structures appear in SMILES notation. Counter-ions that a name gives are not always drawn. The source made the active and inactive calls. The rule behind the calls is not given here. Bounds are passed on as bounds.

Series [1] concerns Hepatitis B virus. Briefly: Antiviral activity against Hepatitis B virus infected in human HepG2.2.15 cells assessed as reduction in HBV DNA level in cell supernatants incubated for 5 days by real time PCR analysis. It is filed as functional, organism-based. To be noted: HepG2.2.15, 120 h. On the technique in general: Real-time PCR tracks product formation cycle by cycle.
Series [2] has as its system Hepatitis B virus. Briefly: Antiviral activity against Hepatitis B virus infected in human HepG2.2.15 cells assessed as reduction in HBsAg level in cell supernatants incubated for 5 days by AlphaLisa assay. It is filed as functional, organism-based. The following applies: HepG2.2.15, 120 h. (Alpha assays give light when donor and acceptor beads are brought close together.)

Series [3] can be described thus: Cytotoxicity against human HepG2.2.15 cells assessed as reduction in cell viability. It is filed as cell-based, HepG2 2.2.15.
The target of series [4] is T1, Heme oxygenase 2 (Homo sapiens) (UniProt P30519).
T1 sequence (whole entry): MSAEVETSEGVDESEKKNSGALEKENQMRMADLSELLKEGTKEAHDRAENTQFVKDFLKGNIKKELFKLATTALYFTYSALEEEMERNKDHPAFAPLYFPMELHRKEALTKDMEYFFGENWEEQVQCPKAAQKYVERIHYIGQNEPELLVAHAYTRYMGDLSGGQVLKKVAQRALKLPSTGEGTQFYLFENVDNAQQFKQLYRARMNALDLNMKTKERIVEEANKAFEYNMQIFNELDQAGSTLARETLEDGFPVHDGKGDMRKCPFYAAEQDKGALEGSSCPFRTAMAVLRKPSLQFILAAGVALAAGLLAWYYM
Briefly: Binding affinity to HMOX2 in human HePAD38 cells infected with HBV assessed as protein labelling at 20 uM after 1 hr by photoaffinity labelling in-situ fluorescence gel-based LC-MS/MS analysis. The class given is cell-based. The gist of the method:
(§1)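 Live HepAD38 cells incubated 1 h with photoaffinity probe at 20 μM final, then UV-irradiated. Cells were harvested and homogenized in HEPES lysis buffer. Lysates underwent copper-catalysed click conjugation to biotin-Diazo-azide, then large-scale affinity enrichment, with bound proteins identified by LC–MS/MS.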

The target in series [5] is T2, Aldehyde dehydrogenase 1A1 (Homo sapiens) (UniProt P00352).
T2 sequence (whole entry): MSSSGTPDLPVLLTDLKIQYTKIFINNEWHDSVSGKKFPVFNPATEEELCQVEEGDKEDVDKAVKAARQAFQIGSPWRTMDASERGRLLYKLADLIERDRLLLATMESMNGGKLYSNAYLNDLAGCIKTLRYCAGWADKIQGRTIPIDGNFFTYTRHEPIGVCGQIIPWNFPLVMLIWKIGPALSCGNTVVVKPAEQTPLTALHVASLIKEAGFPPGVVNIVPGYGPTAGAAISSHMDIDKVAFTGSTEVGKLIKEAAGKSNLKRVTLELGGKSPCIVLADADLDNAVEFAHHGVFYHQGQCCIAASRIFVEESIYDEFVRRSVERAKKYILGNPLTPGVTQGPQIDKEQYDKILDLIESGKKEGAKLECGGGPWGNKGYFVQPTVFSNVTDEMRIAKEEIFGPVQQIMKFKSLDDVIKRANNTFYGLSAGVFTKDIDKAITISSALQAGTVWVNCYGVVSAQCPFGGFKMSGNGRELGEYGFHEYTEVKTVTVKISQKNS
Nature of the series: Binding affinity to RALDH1 in human HePAD38 cells infected with HBV assessed as protein labelling at 20 uM after 1 hr by photoaffinity labelling in-situ fluorescence gel-based LC-MS/MS analysis. It is filed as cell-based. The method, boiled down:
as §1

Series [6] addresses Terminal nucleotidyltransferase 4A (Homo sapiens) (UniProt Q5XG87). Nature of the series: Binding affinity to PAPD7 in human HePAD38 cells infected with HBV assessed as protein labelling at 20 uM after 1 hr by photoaffinity labelling in-situ fluorescence gel-based LC-MS/MS analysis. It is filed as cell-based. The method, boiled down: as §1
The target in series [7] is T3, Isocitrate dehydrogenase [NADP], mitochondrial (Homo sapiens) (UniProt P48735).
T3 sequence (whole entry): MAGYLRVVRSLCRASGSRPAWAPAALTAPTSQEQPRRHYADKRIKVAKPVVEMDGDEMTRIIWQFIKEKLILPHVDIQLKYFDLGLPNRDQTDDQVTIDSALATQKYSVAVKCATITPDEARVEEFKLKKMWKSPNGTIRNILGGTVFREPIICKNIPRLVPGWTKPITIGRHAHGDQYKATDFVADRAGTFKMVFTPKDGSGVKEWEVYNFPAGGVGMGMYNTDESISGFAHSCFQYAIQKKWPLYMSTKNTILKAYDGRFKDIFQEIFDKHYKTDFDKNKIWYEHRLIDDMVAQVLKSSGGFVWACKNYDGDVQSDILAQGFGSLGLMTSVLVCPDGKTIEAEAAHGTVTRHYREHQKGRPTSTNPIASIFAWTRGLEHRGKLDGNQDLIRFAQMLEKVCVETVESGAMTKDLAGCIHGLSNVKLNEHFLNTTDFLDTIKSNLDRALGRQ
Briefly: Binding affinity to IDH in human HePAD38 cells infected with HBV assessed as protein labelling at 20 uM after 1 hr by photoaffinity labelling in-situ fluorescence gel-based LC-MS/MS analysis. It is filed as cell-based. The method, boiled down:
as §1

In series [8] the target is Poly(rC)-binding protein 1 (Homo sapiens) (UniProt Q15365). Briefly: Binding affinity to PCBP1 in human HePAD38 cells infected with HBV assessed as protein labelling at 20 uM after 1 hr by photoaffinity labelling in-situ fluorescence gel-based LC-MS/MS analysis. The class given is cell-based. The gist of the method:
as §1

The target of series [9] is Terminal nucleotidyltransferase 4B (Homo sapiens) (UniProt Q8NDF8). Briefly: Binding affinity to PAPD5 in human HePAD38 cells infected with HBV assessed as protein labelling at 20 uM after 1 hr by photoaffinity labelling in-situ fluorescence gel-based LC-MS/MS analysis. It is filed as cell-based. The method, boiled down:
as §1

The target of series [10] is T4, Aldehyde dehydrogenase X, mitochondrial (Homo sapiens) (UniProt P30837).
T4 sequence (whole entry): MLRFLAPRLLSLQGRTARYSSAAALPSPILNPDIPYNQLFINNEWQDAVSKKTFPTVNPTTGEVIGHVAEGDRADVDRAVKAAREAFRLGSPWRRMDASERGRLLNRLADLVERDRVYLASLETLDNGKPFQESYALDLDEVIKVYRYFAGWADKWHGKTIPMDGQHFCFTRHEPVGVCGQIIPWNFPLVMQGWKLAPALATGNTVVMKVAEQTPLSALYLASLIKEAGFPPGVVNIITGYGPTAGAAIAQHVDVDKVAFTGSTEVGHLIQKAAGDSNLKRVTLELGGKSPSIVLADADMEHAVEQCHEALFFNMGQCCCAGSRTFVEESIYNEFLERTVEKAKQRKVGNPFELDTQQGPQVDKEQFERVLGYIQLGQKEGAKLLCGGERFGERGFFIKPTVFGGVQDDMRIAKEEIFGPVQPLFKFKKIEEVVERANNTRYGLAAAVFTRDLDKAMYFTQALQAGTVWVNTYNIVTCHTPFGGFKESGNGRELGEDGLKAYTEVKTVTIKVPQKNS
Nature of the series: Binding affinity to ALDH X in human HePAD38 cells infected with HBV assessed as protein labelling at 20 uM after 1 hr by photoaffinity labelling in-situ fluorescence gel-based LC-MS/MS analysis. It is filed as cell-based. The method, boiled down: as §1

Series [11] addresses 60 kDa heat shock protein, mitochondrial (Homo sapiens) (UniProt P10809). Nature of the series: Binding affinity to 60 kDa HSP60 in human HePAD38 cells infected with HBV assessed as protein labelling at 20 uM after 1 hr by photoaffinity labelling in-situ fluorescence gel-based LC-MS/MS analysis. The class given is cell-based. The gist of the method: as §1

Chain of 60 kDa heat shock protein, mitochondrial (Homo sapiens) (P10809 whole entry): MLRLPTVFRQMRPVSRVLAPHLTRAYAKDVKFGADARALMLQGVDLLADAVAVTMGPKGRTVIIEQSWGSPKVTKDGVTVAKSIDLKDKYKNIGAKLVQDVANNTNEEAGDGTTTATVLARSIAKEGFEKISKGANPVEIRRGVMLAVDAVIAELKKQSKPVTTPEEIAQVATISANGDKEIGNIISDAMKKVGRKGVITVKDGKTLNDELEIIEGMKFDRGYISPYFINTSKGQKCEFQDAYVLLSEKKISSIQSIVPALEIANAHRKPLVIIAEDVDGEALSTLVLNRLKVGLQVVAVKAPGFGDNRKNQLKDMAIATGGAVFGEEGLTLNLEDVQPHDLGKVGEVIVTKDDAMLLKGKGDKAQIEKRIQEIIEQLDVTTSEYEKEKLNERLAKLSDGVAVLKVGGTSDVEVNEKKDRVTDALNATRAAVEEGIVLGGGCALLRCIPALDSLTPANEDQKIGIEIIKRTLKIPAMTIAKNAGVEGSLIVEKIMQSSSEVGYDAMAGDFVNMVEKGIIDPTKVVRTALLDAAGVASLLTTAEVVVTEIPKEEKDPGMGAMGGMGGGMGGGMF
Chain of Poly(rC)-binding protein 1 (Homo sapiens) (Q15365 whole entry): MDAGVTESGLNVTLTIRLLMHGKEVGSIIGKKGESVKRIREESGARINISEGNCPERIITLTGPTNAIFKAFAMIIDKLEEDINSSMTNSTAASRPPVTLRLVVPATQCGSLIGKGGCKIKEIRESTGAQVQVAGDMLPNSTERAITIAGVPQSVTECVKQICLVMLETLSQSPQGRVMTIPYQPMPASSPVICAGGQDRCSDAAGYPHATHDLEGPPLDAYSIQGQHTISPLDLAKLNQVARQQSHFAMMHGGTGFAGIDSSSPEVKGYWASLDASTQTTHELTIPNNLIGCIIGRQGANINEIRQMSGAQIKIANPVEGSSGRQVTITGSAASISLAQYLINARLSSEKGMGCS
Chain of Terminal nucleotidyltransferase 4A (Homo sapiens) (Q5XG87 whole entry): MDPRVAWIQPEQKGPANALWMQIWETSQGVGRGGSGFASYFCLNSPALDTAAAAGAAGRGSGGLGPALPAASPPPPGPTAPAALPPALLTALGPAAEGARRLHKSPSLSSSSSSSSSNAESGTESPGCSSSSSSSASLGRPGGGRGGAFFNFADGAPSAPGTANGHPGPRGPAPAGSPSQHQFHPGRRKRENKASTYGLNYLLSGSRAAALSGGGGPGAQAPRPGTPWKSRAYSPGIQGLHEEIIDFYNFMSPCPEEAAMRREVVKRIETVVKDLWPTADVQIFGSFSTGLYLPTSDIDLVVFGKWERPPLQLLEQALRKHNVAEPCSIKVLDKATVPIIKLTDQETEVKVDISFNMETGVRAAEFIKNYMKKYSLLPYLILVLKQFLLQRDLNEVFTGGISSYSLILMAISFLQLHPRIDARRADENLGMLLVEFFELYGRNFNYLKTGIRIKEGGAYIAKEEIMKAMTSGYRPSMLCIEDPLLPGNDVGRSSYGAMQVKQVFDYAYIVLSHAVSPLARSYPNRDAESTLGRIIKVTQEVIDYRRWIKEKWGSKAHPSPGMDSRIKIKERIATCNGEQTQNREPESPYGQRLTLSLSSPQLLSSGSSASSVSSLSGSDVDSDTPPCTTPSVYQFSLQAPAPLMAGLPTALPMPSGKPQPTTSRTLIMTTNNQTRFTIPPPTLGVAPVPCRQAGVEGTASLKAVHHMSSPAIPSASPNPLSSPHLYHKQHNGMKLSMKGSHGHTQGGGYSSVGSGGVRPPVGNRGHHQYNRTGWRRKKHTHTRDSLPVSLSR
Chain of Terminal nucleotidyltransferase 4B (Homo sapiens) (Q8NDF8 whole entry): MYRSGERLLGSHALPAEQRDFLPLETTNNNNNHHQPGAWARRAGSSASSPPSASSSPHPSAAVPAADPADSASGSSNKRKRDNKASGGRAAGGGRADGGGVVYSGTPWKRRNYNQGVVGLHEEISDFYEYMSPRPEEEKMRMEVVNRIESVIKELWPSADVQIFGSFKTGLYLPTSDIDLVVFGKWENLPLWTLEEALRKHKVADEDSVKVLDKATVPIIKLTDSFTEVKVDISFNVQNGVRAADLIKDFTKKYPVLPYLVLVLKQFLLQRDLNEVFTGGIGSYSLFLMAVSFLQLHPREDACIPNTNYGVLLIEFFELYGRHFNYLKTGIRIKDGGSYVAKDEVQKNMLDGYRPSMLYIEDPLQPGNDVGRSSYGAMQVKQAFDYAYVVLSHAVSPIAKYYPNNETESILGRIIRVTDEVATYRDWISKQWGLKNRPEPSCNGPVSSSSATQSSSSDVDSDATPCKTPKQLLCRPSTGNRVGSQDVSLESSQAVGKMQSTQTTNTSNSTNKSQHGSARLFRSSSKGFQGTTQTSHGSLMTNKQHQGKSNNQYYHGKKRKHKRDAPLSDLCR

Regarding `COC(=O)c1cc2c(cc1O)CC(C(C)C)n1cc(C(=O)O)c(=O)cc1-2` (stereo not drawn), the EC50 (commonly the concentration at which the effect is half-maximal) is 89.5 nM with Hepatitis B virus [1] and 412 nM with Hepatitis B virus [2].
In the same order, the values of `COC(=O)c1cc2c(cc1N1CCCC1)CC(C(C)C)n1cc(C(=O)O)c(=O)cc1-2` (stereo not drawn) are 3 nM and 5.7 nM.
The matching figures for `COCCCOc1cc2c(cc1OC)-c1cc(=O)c(-c3csc(N)n3)cn1C(C(C)C)C2` (stereo not drawn): 816 nM and 367 nM.
In the same order, the values of `CC(C)OC(=O)OCOP(=O)(CO[C@H](C)Cn1cnc2c(N)ncnc21)OCOC(=O)OC(C)C` [TENOFOVIR DISOPROXIL FUMARATE] are 13.8 nM and greater than 1000 nM.
Turning to `C#CCCC1(CCOc2cc3c(cc2C(=O)OC)-c2cc(=O)c(C(=O)O)cn2[C@@H](C(C)C)C3)N=N1`, the EC50 with Hepatitis B virus [1] was 82.2 nM; in the series on Hepatitis B virus [2], 305 nM. For the same molecule, the CC50 (commonly the concentration at which the toxic effect on the cells reaches its halfway point) in series [3] is greater than 150000 nM.
Regarding `COCCCOc1cc2c(cc1OC)-c1cc(=O)c(C(=O)O)cn1C(C(C)C)C2` (racemic), the EC50 with Hepatitis B virus [1] came out at 3 nM; in the series on Hepatitis B virus [2], 1.3 nM.
The matching figures for `COCCCOc1cc2c(cc1OCCOc1ccccc1)-c1cc(=O)c(C(=O)O)cn1C(C(C)C)C2` (stereo not drawn): 32.5 nM and 154 nM.
In the case of `C#CCCC1(CCOc2cc3c(cc2C(=O)OC)-c2cc(=O)c(C(=O)O)cn2[C@H](C(C)C)C3)N=N1`, the result in series [4], in series [5], in [7], in [8], in series [10] and in series [11] was Active. Further, the result in series [6] and in series [9] was inactive. Also, the EC50 stood at 3.2 nM in the series with Hepatitis B virus [1] and 5.6 nM with Hepatitis B virus [2]. For the same molecule, the CC50 in series [3] is greater than 150000 nM.
Take `COCCCOc1cc2c(cc1C(=O)OC)-c1cc(=O)c(C(=O)O)cn1C(C(C)C)C2` (stereo not drawn): the EC50 in the series with Hepatitis B virus [1] came to 6.1 nM; in the series with Hepatitis B virus [2], 2.25 nM.
